From ChEMBL document CHEMBL2150903, “Synthesis and screening of novel vitamin E derivatives for anticancer functions” (Eur J Med Chem, 2012) come the findings set out here.

Format in all cases: functional, cell-based
The subject of assay [1] is MCF7. Put plainly: Induction of apoptosis in human MCF7 cells by AnnexinV/PI/FITC-based flow cytometric analysis. Background: In flow cytometry, cells or beads pass a laser one at a time.
Assay [2] concerns MDA-MB-231. Put plainly: Induction of apoptosis in human MDA-MB-231 cells assessed as PARP cleavage at 20 uM after 15 hrs by Western blot analysis. In outline: (§1)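 Cells grown in MEM with 10% FBS, glutamine, penicillin/streptomycin, non-essential amino acids and 2× MEM vitamins; serum cut to 2% for treatment. Compounds dissolved in DMSO (40 mM stock); DMSO vehicle control. Treatment 15 h, then Western blot of whole-cell extracts for PARP cleavage. Primary antibody in 0.1% BSA/TBST overnight at 4 °C, then HRP-conjugated secondary. Two separate experiments.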
Background: Immunoblotting shows a protein as a band on a membrane.

Assay [3] relates to MDA-MB-231. Put plainly: Induction of apoptosis in human MDA-MB-231 cells by AnnexinV/PI/FITC-based flow cytometric analysis.
The species entered for another assay is Mus musculus. Description: Induction of apoptosis in mouse 66cl-4GFP cells assessed as PARP cleavage at 20 uM after 15 hrs by Western blot analysis. In outline:
as §1

Assay [4] concerns MCF7. Description: Induction of apoptosis in human MCF7 cells at 40 uM by AnnexinV/PI/FITC-based flow cytometric analysis.
Assay [5] concerns MCF7. Put plainly: Induction of apoptosis in human MCF7 cells assessed as PARP cleavage at 20 uM after 15 hrs by Western blot analysis. In outline:
as §1

Assay [6] relates to MDA-MB-231. Description: Induction of apoptosis in human MDA-MB-231 cells at 20 and 40 uM by […].
Assay [7] has as its system MCF7. Put plainly: Induction of apoptosis in human MCF7 cells at 20 uM by AnnexinV/PI/FITC-based flow cytometric analysis.

Active and inactive are the calls of the source. The rule behind the calls is not given here.

As for `CC(C)CCCC(C)CCCC(C)CCOCC1(C)CCc2cc(OCC(=O)O)c(F)cc2O1` (racemic), the EC50 was determined as 35 µM in the assay on MCF7 [1] and 27 µM with MDA-MB-231 [3]. Moreover, the outcome with MDA-MB-231 [2], in the assay listed under Mus musculus, in the assay on MCF7 [4], in the assay with MCF7 [5] and in the assay with MDA-MB-231 [6] was Active.

On to `Cc1c(C)c2c(c(C)c1OCC(=O)O)CC[C@@](C)(COCCC(C)CCCC(C)CCCC(C)C)O2` (mixture of isomers), for which the outcome in the assay on MCF7 [7], in the assay with MDA-MB-231 [2], in the assay filed under Mus musculus, in the assay with MCF7 [4], with MCF7 [5] and in the assay with MDA-MB-231 [6] was Active. The concentration giving a half-maximal response (EC50) with MCF7 [1] was determined as 21 µM; in the assay with MDA-MB-231 [3], 18 µM.

As to `CC(C)CCC[C@@H](C)CCC[C@@H](C)CCC[C@]1(C)CCc2cc(O)c(F)cc2O1`, the result with MDA-MB-231 [2], in the assay filed under Mus musculus and with MCF7 [5] was inactive.

With `Cc1c(C)c2c(c(C)c1OCC(=O)O)CC[C@@](C)(CCC[C@H](C)CCC[C@H](C)CCCC(C)C)O2` [.ALPHA.-TOCOPHERYLOXYACETIC ACID], the outcome in the assay on MCF7 [7], with MDA-MB-231 [2], in the assay listed under Mus musculus, in the assay with MCF7 [4], in the assay with MCF7 [5] and in the assay with MDA-MB-231 [6] was Active. The EC50 came out at 51 µM in the assay with MCF7 [1] and 35 µM in the assay on MDA-MB-231 [3].

Take `CC(C)CCCC(C)CCCC(C)CCCC1(C)CCc2cc(OCC(=O)O)c(F)cc2O1` (racemic): the values for the EC50 in the assay with MCF7 [1] and in the assay on MDA-MB-231 [3] were 60 µM and 34 µM, respectively. Besides, the outcome in the assay filed under Mus musculus and with MCF7 [5] was Active.

`Cc1c(C)c2c(c(C)c1OCC(=O)O)CC[C@](C)(COCCC(C)CCCC(C)CCCC(C)C)O2` (mixture of isomers): the EC50 in the assay with MCF7 [1] was 29 µM; in the assay with MDA-MB-231 [3], 16 µM. In addition, the outcome with MDA-MB-231 [2], in the assay listed under Mus musculus, with MCF7 [4], with MCF7 [5] and in the assay on MDA-MB-231 [6] was Active.

On to `CC(C)CCCC(C)CCCC(C)CCOCC1(C)CCc2cc(O)c(F)cc2O1` (racemic), for which, in the assay on MCF7 [5], the result was Active.

Usually EC50 stands for the concentration giving half of the maximal effect. A higher EC50 goes with a need for much substance.
